Measured values from ChEMBL document CHEMBL1144069, “Cytotoxic activities of hypocretenolides from Leontodon hispidus” (J Nat Prod, 1999).
Calls of active or inactive are those of the source. The rule behind the calls is not given here.

Key:
CD34+ cell [1] = test: Antiproliferative activity against CSF and human recombinant erythropoietin-induced human CD34+ cells proliferation assessed as inhibition of BFU-erythroid formation at 1 uM after 12 days by clonogenic assay; type: functional, cell-based
Summary of the method: (§1)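 Human CD34+ cells were immunomagnetically selected from mononuclear cells, with purity checked by FACS. They were plated at 2 × 10^3 cells/dish in Iscove's 0.8% methylcellulose with 30% FCS. Stimulation used 3 U/mL rhEPO plus 10% agar-stimulated leukocyte-conditioned medium. Final concentrations were 0.25–2.00 µM. Dishes were run in duplicate and repeated once (n = 4). CFU-E and mature BFU-E were scored at 12 days; primitive BFU-E and CFU-GM (>50 cells) at 18 days. IC50 was read graphically.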

CD34+ cell [2] = test: Antiproliferative activity against CSF and human recombinant erythropoietin-induced human CD34+ cells proliferation assessed as inhibition of CFU-erythroid formation at 1 uM after 12 days by clonogenic assay; type: functional, cell-based; summary of the method: as §1
[3] = Cytotoxicity against human GTB cells after 5 hrs by MTT assay; type: functional, cell-based
Summary of the method: (§2)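 Leukemic cells at 0.5 × 10^6 cells/mL in RPMI were exposed to 0.01–2.00 µM compound (0.1% final DMSO) at 37 °C and 5% CO2. Viability was measured as MTT formazan, dissolved in DMSO and read at 550 and 630 nm. Three wells per point, on three separate days (n = 9). IC50 was taken graphically from per-experiment dose curves.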

OVCAR-3 [4] = test: Cytotoxicity against human OVCAR-3 cells after 48 hrs by [3H]thymidine incorporation assay; type: functional, cell-based
Summary of the method: (§3)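 Adherent tumor cells (100 µL at 1 × 10^6 cells/mL) were overlaid with 100 µL of medium containing compound in the 0.25–4.00 µM range (0.1% final DMSO). The medium control had no compound. Cells were incubated for 24, 48 or 72 h at 37 °C and 5% CO2, then pulsed 24 h with 3H-thymidine. They were harvested onto glass filters and counted by liquid scintillation. Three wells per point, on three separate days (n = 9). IC50 was taken graphically.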

[5] = Cytotoxicity against human SK37 cells after 72 hrs by [3H]thymidine incorporation assay; type: functional, cell-based; summary of the method: as §3
[6] = Cytotoxicity against human SK MEL28 cells after 48 hrs by [3H]thymidine incorporation assay; type: functional, cell-based; conditions: SK-MEL-28; summary of the method: as §3
A-431 [7] = test: Cytotoxicity against human A431 cells after 72 hrs by [3H]thymidine incorporation assay; type: functional, cell-based; summary of the method: as §3
HEp-2 [8] = test: Cytotoxicity against human HEP2 cells after 24 hrs by [3H]thymidine incorporation assay; type: functional, cell-based; summary of the method: as §3
[9] = Cytotoxicity against human SK MEL28 cells after 24 hrs by [3H]thymidine incorporation assay; type: functional, cell-based; conditions: SK-MEL-28; summary of the method: as §3
[10] = (§4) Antiproliferative activity against CSF and human recombinant erythropoietin-induced human CD34+ cells proliferation assessed as inhibition of CFU-erythroid formation after 12 days by clonogenic assay; type: functional, CD34+ cell; summary of the method: as §1
CD34+ cell [11] = test: as §4; type: functional; summary of the method: as §1
OVCAR-3 [12] = test: Cytotoxicity against human OVCAR-3 cells after 24 hrs by [3H]thymidine incorporation assay; type: functional, cell-based; summary of the method: as §3
HL-60 = test: Cytotoxicity against human HL-60 cells after 5 hrs by MTT assay; type: functional, cell-based; conditions: HL-60, 5 h; summary of the method: as §2
ZR-75-1 [13] = test: Cytotoxicity against human ZR-75-1 cells after 24 hrs by [3H]thymidine incorporation assay; type: functional, cell-based
Summary of the method: (§5)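 Adherent tumour cells at 1 × 10^6 cells/mL (100 µL per well) overlaid with an equal volume of medium carrying test substance across 0.25–4.00 µM. Medium-only controls. Incubated 24, 48 or 72 h at 37 °C, 5% CO2, then pulsed 24 h with 3H-thymidine and harvested onto glass filters for scintillation counting. Final DMSO 0.1%. Triplicate wells, three days (n = 9). IC50 read graphically from each experiment's dose curve.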

HEp-2 [14] = test: Cytotoxicity against human HEP2 cells after 72 hrs by [3H]thymidine incorporation assay; type: functional, cell-based; summary of the method: as §3
MCF7 [15] = test: Cytotoxicity against human MCF7 cells after 24 hrs by [3H]thymidine incorporation assay; type: functional, cell-based; summary of the method: as §3
MCF7 [16] = test: Cytotoxicity against human MCF7 cells after 48 hrs by [3H]thymidine incorporation assay; type: functional, cell-based; summary of the method: as §3
A-431 [17] = test: Cytotoxicity against human A431 cells after 24 hrs by [3H]thymidine incorporation assay; type: functional, cell-based; summary of the method: as §3
ZR-75-1 [18] = test: Cytotoxicity against human ZR-75-1 cells after 72 hrs by [3H]thymidine incorporation assay; type: functional, cell-based; summary of the method: as §5
OVCAR-3 [19] = test: Cytotoxicity against human OVCAR-3 cells after 72 hrs by [3H]thymidine incorporation assay; type: functional, cell-based; summary of the method: as §3
[20] = Antiproliferative activity against CSF and human recombinant erythropoietin-induced human CD34+ cells proliferation assessed as inhibition of CFU-GM formation at 0.5 uM after 18 days by clonogenic assay; design: scale not given: the % may be the effect or the level left
SW872 [21] = test: Cytotoxicity against human SW872 cells after 72 hrs by [3H]thymidine incorporation assay; type: functional, cell-based; summary of the method: as §5
ZR-75-1 [22] = test: Cytotoxicity against human ZR-75-1 cells after 48 hrs by [3H]thymidine incorporation assay; type: functional, cell-based; summary of the method: as §5
[23] = Cytotoxicity against human SK37 cells after 48 hrs by [3H]thymidine incorporation assay; type: functional, cell-based; summary of the method: as §3
HEp-2 [24] = test: Cytotoxicity against human HEP2 cells after 48 hrs by [3H]thymidine incorporation assay; type: functional, cell-based; summary of the method: as §3
CD34+ cell [25] = test: Antiproliferative activity against CSF and human recombinant erythropoietin-induced human CD34+ cells proliferation assessed as inhibition of BFU-erythroid formation after 12 days by clonogenic assay; type: functional, cell-based; summary of the method: as §1
A-431 [26] = test: Cytotoxicity against human A431 cells after 48 hrs by [3H]thymidine incorporation assay; type: functional, cell-based; summary of the method: as §3
CD34+ cell [27] = test: Antiproliferative activity against CSF and human recombinant erythropoietin-induced human CD34+ cells proliferation assessed as inhibition of CFU-GM formation after 18 days by clonogenic assay
MCF7 [28] = test: Cytotoxicity against human MCF7 cells after 72 hrs by [3H]thymidine incorporation assay; type: functional, cell-based; summary of the method: as §3
[29] = Cytotoxicity against human SK37 cells after 24 hrs by [3H]thymidine incorporation assay; type: functional, cell-based; summary of the method: as §3
[30] = Cytotoxicity against human SK MEL28 cells after 72 hrs by [3H]thymidine incorporation assay; type: functional, cell-based; conditions: SK-MEL-28; summary of the method: as §3
SW872 [31] = test: Cytotoxicity against human SW872 cells after 48 hrs by [3H]thymidine incorporation assay; type: functional, cell-based; summary of the method: as §3
[32] = Antiproliferative activity against CSF and human recombinant erythropoietin-induced human CD34+ cells proliferation assessed as inhibition of BFU-erythroid formation at 0.5 uM after 12 days by clonogenic assay; type: functional, CD34+ cell; design: scale not given: the % may be the effect or the level left; summary of the method: as §1
SW872 [33] = test: Cytotoxicity against human SW872 cells after 24 hrs by [3H]thymidine incorporation assay; type: functional, cell-based; summary of the method: as §3
[34] = Antiproliferative activity against CSF and human recombinant erythropoietin-induced human CD34+ cells proliferation assessed as inhibition of CFU-erythroid formation at 0.5 uM after 12 days by clonogenic assay; type: functional, CD34+ cell; design: scale not given: the % may be the effect or the level left; summary of the method: as §1

## C=C(C(=O)O[C@@H]1[C@@H](O)[C@H](O)[C@@H](OCC2=C3C(=O)C=C(C)[C@@]34C[C@@H](CC2)C(=C)C(=O)O4)O[C@H]1CO)[C@@H]1CCC(CO)=C2C(=O)C=C(C)[C@@]2(O)C1
CD34+ cell [1]
  Activity: Active
CD34+ cell [2]
  Activity: Active
[3]
  IC50: 70 nM
OVCAR-3 [4]
  IC50: 1000 nM
[5]
  IC50: 700 nM
[6]
  IC50: 900 nM
A-431 [7]
  IC50: 500 nM
HEp-2 [8]
  IC50: 800 nM
[9]
  IC50: 1300 nM
[10]
  IC100: 2 µM
CD34+ cell [11]
  Activity: Dose-dependent effect
OVCAR-3 [12]
  IC50: 900 nM
HL-60
  IC50: 100 nM
ZR-75-1 [13]
  IC50: 300 nM
HEp-2 [14]
  IC50: 600 nM
MCF7 [15]
  IC50: 500 nM
MCF7 [16]
  IC50: 300 nM
A-431 [17]
  IC50: 700 nM
ZR-75-1 [18]
  IC50: 500 nM
OVCAR-3 [19]
  IC50: 1000 nM
[20]
  Activity: 60%
SW872 [21]
  IC50: 1400 nM
ZR-75-1 [22]
  IC50: 300 nM
[23]
  IC50: 900 nM
HEp-2 [24]
  IC50: 700 nM
CD34+ cell [25]
  Activity: Dose-dependent effect
A-431 [26]
  IC50: 700 nM
CD34+ cell [27]
  Activity: Dose-dependent effect
MCF7 [28]
  IC50: 400 nM
[29]
  IC50: 1300 nM
[30]
  IC50: 400 nM
SW872 [31]
  IC50: 1400 nM
[32]
  Activity: 60%
SW872 [33]
  IC50: 1500 nM
[34]
  Activity: 60%
